Assay results pooled from the literature.
Target: Ephrin type-A receptor 1 (EPHA1, Homo sapiens, UniProt P21709)
Residues used in one study (P21709 26-976): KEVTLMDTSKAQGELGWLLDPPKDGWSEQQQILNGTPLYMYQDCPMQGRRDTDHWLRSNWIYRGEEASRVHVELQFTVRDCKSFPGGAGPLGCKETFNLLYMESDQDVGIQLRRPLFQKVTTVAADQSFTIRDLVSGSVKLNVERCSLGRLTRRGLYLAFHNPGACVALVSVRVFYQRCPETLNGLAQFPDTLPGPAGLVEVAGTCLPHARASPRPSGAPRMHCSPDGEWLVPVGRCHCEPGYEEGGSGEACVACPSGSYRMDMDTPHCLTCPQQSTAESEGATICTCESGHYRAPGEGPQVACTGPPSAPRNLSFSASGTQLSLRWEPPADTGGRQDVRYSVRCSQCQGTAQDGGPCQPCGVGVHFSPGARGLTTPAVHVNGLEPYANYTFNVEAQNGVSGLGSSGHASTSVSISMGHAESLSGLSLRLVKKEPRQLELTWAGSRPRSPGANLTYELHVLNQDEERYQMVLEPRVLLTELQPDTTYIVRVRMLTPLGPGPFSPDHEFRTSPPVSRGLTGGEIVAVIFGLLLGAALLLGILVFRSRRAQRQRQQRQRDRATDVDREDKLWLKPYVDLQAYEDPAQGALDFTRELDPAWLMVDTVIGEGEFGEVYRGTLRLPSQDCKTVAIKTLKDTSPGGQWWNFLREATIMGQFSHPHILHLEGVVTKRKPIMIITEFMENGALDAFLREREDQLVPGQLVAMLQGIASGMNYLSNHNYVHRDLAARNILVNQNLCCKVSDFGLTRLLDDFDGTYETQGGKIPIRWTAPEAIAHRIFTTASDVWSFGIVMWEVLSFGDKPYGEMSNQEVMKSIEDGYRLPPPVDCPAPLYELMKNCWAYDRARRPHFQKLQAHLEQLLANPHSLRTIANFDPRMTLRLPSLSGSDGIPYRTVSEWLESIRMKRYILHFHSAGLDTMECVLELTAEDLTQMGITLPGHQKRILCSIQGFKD

Structure (SMILES)	observed	action	method	tested at	quantity	value
COc1ccc2c(c1)O[C@H](c1ccc(OC)c(OC)c1)C[C@@H]2NC(=O)C1(c2ccc3c(c2)OC(F)(F)O3)CC1	cell-free assay		competition with immobilised ligand	1 µM	remaining binding	88%
Cc1ccc(Nc2nccc(N(C)c3ccc4c(C)n(C)nc4c3)n2)cc1S(N)(=O)=O	enzyme activity	inhibitor		0.3 µM	inhibition	23%
C[C@@H]1CCN(C(=O)CC#N)C[C@@H]1N(C)c1ncnc2[nH]ccc12	cell-free assay			0.5 µM	remaining signal	98%
CCCOc1ccc(OC)c(F)c1C(=O)c1ccc(C(=O)N[C@@H]2CNC[C@H]2NC(=O)c2ccc3[nH]ncc3c2)cc1	enzyme activity	inhibitor		10 µM	remaining activity	85%
CC(C)(C)c1nc2c(s1)c1nc(N)ncc1c1ccc(NS(=O)(=O)c3c(F)cccc3F)c(F)c12	enzyme activity	inhibitor	radiometric	1 µM	remaining activity	94%
Cc1ccc(C(=O)NCc2ccsc2)cc1C#Cc1cn(C(C)C)c2ncnc(N)c12	enzyme activity	inhibitor		1 µM	activity vs control	45%
O=C1Nc2ccc(Cl)cc2C1=Cc1cc(Cl)c(O)c(Cl)c1	cell-free assay			0.5 µM	remaining signal	88.9%
Cn1nc(C(=O)NCc2ccc(C(=O)O)cc2)cc1-c1ccc2[nH]ccc2c1	cell-free assay		competition with immobilised ligand	0.1 µM	remaining binding	95%
CC(C)(O)[C@H]1CC[C@H](Nc2ccc3ncc(-c4cccc(C(F)(F)F)c4)n3n2)CC1	enzyme activity	inhibitor		1 µM	remaining activity	99.6%
Cc1cc(NC(=O)c2cccc3cc(-c4cccc5[nH]nc(N)c45)ccc23)ccc1F	enzyme activity	inhibitor		0.1 µM	activity vs control	102%
O=C(Nc1cnn(-c2csc(C(=O)NC3COC3)c2)c1)Nc1ccccc1Cl	enzyme activity	inhibitor		5 µM	remaining activity	99.1%
CN1CCN(c2cnc3c(C4CCN(C(=O)c5ccc(OC(F)(F)F)cc5N)CC4)ncnc3c2)CC1	cell-free assay		competition with immobilised ligand	1 µM	remaining binding	95%
CCCCNc1ncc2c(-c3ccc(F)cc3)nn(C[C@H]3CC[C@H](N)CC3)c2n1	target engagement in cells	inhibitor	chemoproteomics	20 mM	inhibition	> 97%
CCS(=O)(=O)c1cc2cc(C[C@](O)(CC(C)(C)c3ccc(F)cc3C(N)=O)C(F)(F)F)[nH]c2cn1	cell-free assay		competition with immobilised ligand	1 µM	remaining binding	100%
CNC(=O)c1cc(Oc2ccc(NC(=O)Nc3ccc(Cl)c(C(F)(F)F)c3)cc2)ccn1	enzyme activity	inhibitor		0.3 µM	inhibition	23%
CNC(=O)Nc1ccc2c(c1)[C@@]1(CC2)OC(=O)N(CC(=O)N(Cc2ccc(F)cc2)[C@@H](C)C(F)(F)F)C1=O	cell-free assay		competition with immobilised ligand	1 µM	remaining binding	100%
COc1cc(Cl)c(C(=O)N[C@@H](CN[C@H]2CC[C@@H](N)CC2)Cc2ccc(C#N)cc2)cc1-c1ccc(CN[C@H](C)c2ccc(C)cc2)o1	enzyme activity	inhibitor		1 µM	remaining activity	105%
O=C(N[C@H]1CCCCC/C=C\C2C[C@@]2(C(=O)O)NC(=O)[C@@H]2C[C@@H](Oc3ccncc3)CN2C1=O)OC1CCCC1 (some centres unmarked)	cell-free assay		competition with immobilised ligand	1 µM	remaining binding	90%
Cc1ccc(C(=O)Nc2ccc(CN3CCN(C)CC3)c(C(F)(F)F)c2)cc1C#Cc1cnc2cccnn12	cell-free assay			23.5 nM	remaining signal	55%
COc1cc(-c2cc(-c3ccc(N4CCNCC4)cc3)cnc2C)cc(OC)c1OC	enzyme activity	inhibitor		0.1 µM	inhibition	3%
CCN(CC)CCNC(=O)c1c(C)[nH]c(/C=C2\C(=O)Nc3ccc(F)cc32)c1C	enzyme activity	inhibitor		10 µM	inhibition	62%
O=C1NC(=O)c2cc(Nc3ccc(F)cc3)c(Nc3ccc(F)cc3)cc21	cell-free assay			0.5 µM	remaining signal	97.4%
O=C(Nc1cccnn1)N1CCC(=Cc2cccc(Oc3ccc(C(F)(F)F)cn3)c2)CC1	cell-free assay		competition with immobilised ligand	1 µM	remaining binding	100%
O=C(Nc1cnn(-c2csc(C(=O)NC3COC3)c2)c1)Nc1c(F)cccc1Cl	enzyme activity	inhibitor		5 µM	remaining activity	88.4%
O=C(NCCCC1CCCCC1)c1ccc(CNC(=O)c2cnn(-c3ccccc3)c2C(F)(F)F)cc1	cell-free assay		competition with immobilised ligand	0.1 µM	remaining binding	100%
COc1cc2ncnc(Nc3ccc(Oc4ccccc4)c(C)c3C)c2cc1OC	enzyme activity	inhibitor		1 µM	inhibition	8%
